Converted amounts (≈) assume the structure as drawn.
Experiments:
[1] = Concentration required for the inhibitory activity against PBP2a
Staphylococcus aureus [2] = assay: Concentration required for 90% inhibitory activity against methicillin-resistant Staphylococcus aureus; format: functional
Procedure, shortened: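 Panel of 58 MRSA strains tested by NCCLS broth method in Mueller-Hinton broth with 2% NaCl. Inoculum about 5×10⁵ CFU/mL, 35 °C for 24 h. MICs read as no visible growth, and MIC90 derived across the panel.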

Staphylococcus aureus [3] = assay: Minimum inhibitory concentration against methicillin-resistant Staphylococcus aureus (MRSA) A27223; format: functional
Procedure, shortened: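 Broth microdilution per NCCLS in Mueller-Hinton broth with 2% NaCl. Inoculum about 5×10⁵ CFU/mL, incubated at 35 °C for 24 h. MIC is the lowest drug concentration that inhibits all visible growth.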

Staphylococcus aureus [4] = assay: Minimum inhibitory concentration against methicillin-resistant Staphylococcus aureus (MRSA) A27223 in the presence of 50% calf serum.; format: functional
Procedure, shortened: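 NCCLS broth MIC in Mueller-Hinton broth with 2% NaCl plus 50% calf serum. Inoculum about 5×10⁵ CFU/mL, incubated at 35 °C for 24 h. Read as the lowest concentration with no visible growth.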

Staphylococcus aureus [5] = assay: Dose required for protective activity against methicillin-resistant Staphylococcus aureus (MRSA) A27223 in mouse following i.m. administration.; details: im, read-out: PD50
Enterococcus faecium [6] = assay: Minimum inhibitory concentration against Enterococcus faecium A24885; format: functional
Procedure, shortened: (§1)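 Broth dilution MIC under standard NCCLS-recommended conditions. The MIC was read as the lowest drug concentration giving no visible growth. Where the line states it, 50% calf serum was added.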

Enterococcus faecium [7] = assay: Minimum inhibitory concentration against Enterococcus faecium Amp. R. Vanco. S A28156; format: functional; procedure, shortened: as §1
Enterococcus faecalis [8] = assay: Minimum inhibitory concentration against Enterococcus faecalis A20688; format: functional; procedure, shortened: as §1
Enterococcus faecalis [9] = assay: Minimum inhibitory concentration against Enterococcus faecalis A20688 with 50% calf serum; format: functional; procedure, shortened: as §1
[10] = test system: Staphylococcus epidermidis; assay: Minimum inhibitory concentration against Staphylococcus epidermidis A24548; format: functional; procedure, shortened: as §1
[11] = test system: Staphylococcus epidermidis; assay: Minimum inhibitory concentration against Staphylococcus epidermidis / Imipenem A27368; format: functional; procedure, shortened: as §1
[12] = test system: Staphylococcus epidermidis; assay: Minimum inhibitory concentration against Staphylococcus epidermidis / MR A25783; format: functional; procedure, shortened: as §1
Streptococcus pneumoniae [13] = assay: Minimum inhibitory concentration against penicillin resistant Streptococcus pneumoniae A28272; format: functional
Streptococcus pneumoniae [14] = assay: Minimum inhibitory concentration against Streptococcus pneumoniae / Pen.I A27881; format: functional; procedure, shortened: as §1
Staphylococcus aureus [15] = assay: Minimum inhibitory concentration against Staphylococcus aureus / + 50% calf serum A27223; format: functional
Procedure, shortened: (§2)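 Broth MIC under NCCLS standard conditions in Mueller-Hinton broth plus 2% NaCl. Inoculum was about 5×10⁵ CFU/mL, incubated at 35 °C for 24 h. The endpoint was the lowest drug concentration inhibiting all visible growth. Where the line states it, 50% calf serum was added.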

Staphylococcus aureus [16] = assay: Minimum inhibitory concentration against Staphylococcus aureus / Hetero MR A27217; format: functional; procedure, shortened: as §2
Staphylococcus aureus [17] = assay: Minimum inhibitory concentration against Staphylococcus aureus / Homo MR A27223; format: functional; procedure, shortened: as §2
Staphylococcus aureus [18] = assay: Minimum inhibitory concentration against Staphylococcus aureus / Homo MR A27226; format: functional; procedure, shortened: as §2
Staphylococcus aureus [19] = assay: Minimum inhibitory concentration against Staphylococcus aureus / Homo MR A27295; format: functional; procedure, shortened: as §2
Staphylococcus aureus [20] = assay: Minimum inhibitory concentration against Staphylococcus aureus / Homo MR A27621; format: functional; procedure, shortened: as §2
Staphylococcus aureus [21] = assay: Minimum inhibitory concentration against Staphylococcus aureus / MR. P- A27225; format: functional; procedure, shortened: as §2
Staphylococcus aureus [22] = assay: Minimum inhibitory concentration against Staphylococcus aureus A9606 with 50% calf serum; format: functional; procedure, shortened: as §1
Staphylococcus aureus [23] = assay: Minimum inhibitory concentration against Staphylococcus aureus / Pen.+ A9606; format: functional; procedure, shortened: as §1
Staphylococcus aureus [24] = assay: Minimum inhibitory concentration against Staphylococcus aureus / Pen.- A9497; format: functional; procedure, shortened: as §1
Staphylococcus aureus [25] = assay: Minimum inhibitory concentration against Staphylococcus aureus A20241 /MS/Pen.; format: functional; procedure, shortened: as §1
[26] = test system: Staphylococcus haemolyticus; assay: Minimum inhibitory concentration against Staphylococcus haemolyticus A21638; format: functional; procedure, shortened: as §1
[27] = test system: Staphylococcus haemolyticus; assay: Minimum inhibitory concentration against Staphylococcus haemolyticus / Homo MR A27229; format: functional; procedure, shortened: as §1
Streptococcus pyogenes = assay: Minimum inhibitory concentration against Streptococcus pyogenes Todd Hewitt A9604; format: functional; procedure, shortened: as §1
Staphylococcus aureus [28] = assay: Minimum inhibitory concentration against Staphylococcus aureus / Hetero MR A27218; format: functional; procedure, shortened: as §2
Staphylococcus aureus [29] = assay: Minimum inhibitory concentration against Staphylococcus aureus A27218 with 50% calf serum; format: functional; procedure, shortened: as §2

Row | SMILES | IC50 [1] [nM] | MIC90 (Staphylococcus aureus [2]) [µg/mL] | MIC (Staphylococcus aureus [3]) [µg/mL] | MIC (Staphylococcus aureus [4]) [µg/mL] | ED50 (Staphylococcus aureus [5]) [mg/kg] | MIC (Enterococcus faecium [6]) [µg/mL] | MIC (Enterococcus faecium [7]) [µg/mL] | MIC (Enterococcus faecalis [8]) [µg/mL] | MIC (Enterococcus faecalis [9]) [µg/mL] | MIC [10] [µg/mL] | MIC [11] [µg/mL] | MIC [12] [µg/mL] | MIC (Streptococcus pneumoniae [13]) [µg/mL] | MIC (Streptococcus pneumoniae [14]) [µg/mL] | MIC (Staphylococcus aureus [15]) [µg/mL] | MIC (Staphylococcus aureus [16]) [µg/mL] | MIC (Staphylococcus aureus [17]) [µg/mL] | MIC (Staphylococcus aureus [18]) [µg/mL] | MIC (Staphylococcus aureus [19]) [µg/mL] | MIC (Staphylococcus aureus [20]) [µg/mL] | further results
1 | Cl.NCCC[n+]1ccc(SCC2=C(C(=O)O)N3C(=O)[C@@H](NC(=O)CSc4cc(Cl)ccc4Cl)[C@H]3SC2)cc1.[Cl-] | 1200 | 2 | 0.125 | 2 | 1.4 | – | – | – | – | – | – | – | – | – | – | – | – | – | – | – | –
2 | NC(CCC[n+]1ccc(SCC2=C(C(=O)[O-])N3C(=O)[C@@H](NC(=O)CSc4cc(Cl)ccc4Cl)[C@H]3SC2)cc1)C(=O)O (stereo partly drawn) | 2800 | 3.5 (≈ 5.32 µM) | 1 (≈ 1.52 µM) | 4 | 4.1 | – | – | – | – | – | – | – | – | – | – | – | – | – | – | – | –
3 | Cc1cc(SCC2=C(C(=O)O)N3C(=O)[C@@H](NC(=O)CSc4cc(Cl)ccc4Cl)[C@H]3SC2)cc(CCC(=O)O)[n+]1CCCN.O=C(O)C(F)(F)F.O=C([O-])C(F)(F)F | – | – | – | 4 | 2.5 | 2 | 64 | 0.5 | 4 | 0.03 | 0.5 | 0.25 | 0.25 | 0.06 | 4 | 0.5 | 1 | 0.5 | 2 | 1 | MIC (Staphylococcus aureus [21]): 0.5 µg/mL; MIC (Staphylococcus aureus [22]): 0.25 µg/mL; MIC (Staphylococcus aureus [23]): 0.125 µg/mL; MIC (Staphylococcus aureus [24]): 0.007 µg/mL; MIC (Staphylococcus aureus [3]; Staphylococcus aureus, read-out: MIC): 1 µg/mL; MIC (Staphylococcus aureus [25]): 0.25 µg/mL; MIC [26]: 0.125 µg/mL; MIC [27]: 2 µg/mL; MIC (Streptococcus pyogenes): 0.0005 µg/mL; MIC (Staphylococcus aureus [28]): 0.5 µg/mL; MIC (Staphylococcus aureus [29]): 1 µg/mL
4 | NCCC[n+]1ccc(SCC2=C(C(=O)O)N3C(=O)[C@@H](NC(=O)CSc4cc(Cl)ccc4Cl)[C@H]3SC2)cc1CCCC(=O)O.O=C(O)C(F)(F)F.O=C([O-])C(F)(F)F | 3400 | 4 | 0.5 | 4 | 5.1 | 1 | 32 | 0.25 | 1 | 0.015 | 0.125 | 0.03 | 0.06 | 0.007 | 2 | 0.25 | 0.5 | 0.25 | 1 | 0.5 | MIC (Staphylococcus aureus [21]): 0.5 µg/mL; MIC (Staphylococcus aureus [22]): 0.25 µg/mL; MIC (Staphylococcus aureus [23]): 0.06 µg/mL; MIC (Staphylococcus aureus [24]): 0.001 µg/mL; MIC (Staphylococcus aureus [25]): 0.06 µg/mL; MIC [26]: 0.03 µg/mL; MIC [27]: 1 µg/mL; MIC (Streptococcus pyogenes): 0.0005 µg/mL; MIC (Staphylococcus aureus [28]): 0.5 µg/mL; MIC (Staphylococcus aureus [29]): 0.5 µg/mL
5 | NCCC[n+]1ccc(SCC2=C(C(=O)O)N3C(=O)[C@@H](NC(=O)CSc4cc(Cl)ccc4Cl)[C@H]3SC2)cc1CCC(=O)O.O=C(O)C(F)(F)F.O=C([O-])C(F)(F)F | – | – | 2 | 2 | 2.1 | 2 | 64 | 0.5 | 1 | 0.03 | 0.25 | 0.25 | 0.06 | 0.003 | 2 | 0.5 | 2 | 1 | 4 | 1 | MIC (Staphylococcus aureus [21]): 1 µg/mL; MIC (Staphylococcus aureus [22]): 0.125 µg/mL; MIC (Staphylococcus aureus [23]): 0.125 µg/mL; MIC (Staphylococcus aureus [24]): 0.007 µg/mL; MIC (Staphylococcus aureus [25]): 0.125 µg/mL; MIC [26]: 0.06 µg/mL; MIC [27]: 2 µg/mL; MIC (Streptococcus pyogenes): 0.003 µg/mL; MIC (Staphylococcus aureus [28]): 0.5 µg/mL; MIC (Staphylococcus aureus [29]): 1 µg/mL
6 | Cc1cc(SCC2=C(C(=O)O)N3C(=O)[C@@H](NC(=O)CSc4cc(Cl)ccc4Cl)[C@H]3SC2)cc(CCC(=O)O)[n+]1CCN.O=C(O)C(F)(F)F.O=C([O-])C(F)(F)F | – | – | 2 | 2 | 3.9 | – | – | – | – | – | – | – | – | – | – | – | – | – | – | – | –
7 | C=CCCc1cc(SCC2=C(C(=O)[O-])N3C(=O)[C@@H](NC(=O)CSc4cc(Cl)ccc4Cl)[C@H]3SC2)cc(C)[n+]1CC[C@@H](O)C(=O)O | – | – | 4 (≈ 5.61 µM) | 8 | 19.2 | – | – | – | – | – | – | – | – | – | – | – | – | – | – | – | –
8 | CCCC[n+]1c(C)cc(SCC2=C(C(=O)[O-])N3C(=O)[C@@H](NC(=O)CSc4cc(Cl)ccc4Cl)[C@H]3SC2)cc1CCC(=O)O | – | – | 4 (≈ 5.84 µM) | 8 | > 23 | – | – | – | – | – | – | – | – | – | – | – | – | – | – | – | –
9 | Cc1cc(SCC2=C(C(=O)[O-])N3C(=O)[C@@H](NC(=O)CSc4cc(Cl)ccc4Cl)[C@H]3SC2)cc(CCC(=O)O)[n+]1C[C@@H](O)[C@H](O)[C@@H](O)C(O)O | – | – | 8 (≈ 10.3 µM) | 16 | > 20 | – | – | – | – | – | – | – | – | – | – | – | – | – | – | – | –

Reference: ChEMBL document CHEMBL1134236, “Anti-MRSA cephems. Part 1: C-3 substituted thiopyridinium derivatives” (Bioorg Med Chem Lett, 2001)
